Assay results reported in article PMC3055681 (Neuropsychopharmacology : official publication of the …, 2010).
“Also recorded” adds a separate entry of the source. Where two headings read alike, the source gives them in different places.

Experiments:
humans = settings: cited from earlier work
α6/4β4 nAChRs = α6/4β4 nAChRs (Homo sapiens, UniProt P30926+P43681+Q15825); experiment: Binding affinity for α6/4β4 nAChRs; settings: ratio of binding affinities
[1] = tested on: Wistar rats self-administering 10% ethanol; experiment: Operant self-administration of 10% ethanol; format: in vivo; settings: 10 mg/kg s.c., 30 minutes before session
In short: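 Wistar rats were trained on FR3 (0.1 ml reward), 30 min daily sessions Mon–Fri, to press for 10% (v/v) ethanol. Test compound or saline was given s.c. either 30 min or 2 h before the session, depending on compound. Injections were 7 days apart in a Latin square, with the normal schedule between them. Active lever presses were analysed by repeated-measures ANOVA with Newman–Keuls (n = 8–13).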

[2] = in vivo; ref Obach et al., 2006; Shaffer et al., 2009; cited from earlier work
[3] = Rat pharmacokinetics, unbound brain concentrations; format: in vivo, Sprague-Dawley rats
In short: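 Sprague-Dawley rats were dosed s.c. at 1, 5 or 10 mg/kg. Unbound brain concentration (Cb,u) was estimated over time using an LC-MS/MS assay combined with tissue binding, with values in nM and n = 2 per time point.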

[4] = oral administration, ref Shaffer et al., 2009, cited from earlier work
human α3β4 nAChRs [5] = target: T1, human α3β4 nAChRs (Homo sapiens, UniProt P30926+P32297); format: cell-based
T1 sequence (P32297 32-505): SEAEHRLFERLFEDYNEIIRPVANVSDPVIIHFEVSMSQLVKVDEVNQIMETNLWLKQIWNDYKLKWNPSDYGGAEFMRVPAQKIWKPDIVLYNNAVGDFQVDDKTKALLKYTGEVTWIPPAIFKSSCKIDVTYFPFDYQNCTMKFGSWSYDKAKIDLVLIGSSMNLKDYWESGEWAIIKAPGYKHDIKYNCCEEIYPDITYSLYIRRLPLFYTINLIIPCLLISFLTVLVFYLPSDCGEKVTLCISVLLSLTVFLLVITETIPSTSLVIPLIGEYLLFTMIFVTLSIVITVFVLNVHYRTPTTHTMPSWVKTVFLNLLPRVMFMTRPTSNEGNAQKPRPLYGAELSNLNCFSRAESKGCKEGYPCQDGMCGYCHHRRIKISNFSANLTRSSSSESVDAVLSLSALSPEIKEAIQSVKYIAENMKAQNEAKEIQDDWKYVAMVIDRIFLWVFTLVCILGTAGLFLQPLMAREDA
T1 sequence (P30926 22-498): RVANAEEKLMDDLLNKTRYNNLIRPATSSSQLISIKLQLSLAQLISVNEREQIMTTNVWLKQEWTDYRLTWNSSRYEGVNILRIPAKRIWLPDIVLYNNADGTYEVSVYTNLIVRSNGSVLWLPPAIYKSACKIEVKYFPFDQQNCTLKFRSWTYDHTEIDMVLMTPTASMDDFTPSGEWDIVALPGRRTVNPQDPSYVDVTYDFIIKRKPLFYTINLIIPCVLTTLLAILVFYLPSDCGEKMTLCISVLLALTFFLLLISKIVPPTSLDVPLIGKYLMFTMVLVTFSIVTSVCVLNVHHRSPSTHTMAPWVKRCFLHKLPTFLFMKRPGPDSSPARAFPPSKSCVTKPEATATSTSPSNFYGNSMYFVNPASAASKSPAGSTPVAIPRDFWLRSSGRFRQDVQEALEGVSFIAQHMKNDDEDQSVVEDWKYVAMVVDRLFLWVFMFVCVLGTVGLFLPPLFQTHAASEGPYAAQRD
In short: (§1)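 HEK293 lines stably transfected with human α3β4 or α4β2 nAChRs. Cells were loaded in growth medium with Calcium Green-1 (2 µM final) mixed 1:1 with 20% pluronic F-127, then read on FLIPR (ex 488, em 516 nm). Agonism was a single compound addition compared with 100 µM ACh. Inhibition used 2 min pretreatment then 30 µM ACh, with ΔF taken relative to vehicle-pretreated wells. Runs were in quadruplicate, with EC50/IC50 from concentration curves.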

[6] = tested on: rats self-administering 10% ethanol; experiment: Repeated; format: in vivo
In short: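 Rats trained on FR3 10% ethanol self-administration reached stable baseline and were randomised to drug or saline. Test compound (10 mg/kg s.c.) or saline was given 30 min before each session on 5 consecutive days, with lever presses recorded daily. Post-treatment baseline was taken 24 h after the last dose. The day after a cage change (day 3) was excluded. Analysis was two-way ANOVA with Newman–Keuls (n = 6–7).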

human α4β2 nAChRs = human α4β2 nAChRs (Homo sapiens, UniProt P17787+P43681); format: cell-based
Sequence of human α4β2 nAChRs (P43681 29-627 limits assumed): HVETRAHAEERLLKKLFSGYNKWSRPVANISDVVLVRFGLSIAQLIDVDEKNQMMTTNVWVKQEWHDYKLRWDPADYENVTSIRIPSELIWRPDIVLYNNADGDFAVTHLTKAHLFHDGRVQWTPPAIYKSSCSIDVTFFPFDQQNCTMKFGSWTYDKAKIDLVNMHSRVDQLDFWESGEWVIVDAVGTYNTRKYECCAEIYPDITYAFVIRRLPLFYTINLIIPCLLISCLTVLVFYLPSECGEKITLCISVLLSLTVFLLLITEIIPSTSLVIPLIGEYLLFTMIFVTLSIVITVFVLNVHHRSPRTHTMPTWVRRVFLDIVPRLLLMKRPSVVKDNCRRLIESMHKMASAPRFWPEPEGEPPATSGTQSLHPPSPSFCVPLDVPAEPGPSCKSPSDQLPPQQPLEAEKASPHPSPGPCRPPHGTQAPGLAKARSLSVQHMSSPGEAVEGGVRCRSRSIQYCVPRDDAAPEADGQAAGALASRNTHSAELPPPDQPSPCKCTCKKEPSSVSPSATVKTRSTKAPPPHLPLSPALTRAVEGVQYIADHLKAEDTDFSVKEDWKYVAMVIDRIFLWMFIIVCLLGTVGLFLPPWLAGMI
Sequence of human α4β2 nAChRs (P17787 26-502): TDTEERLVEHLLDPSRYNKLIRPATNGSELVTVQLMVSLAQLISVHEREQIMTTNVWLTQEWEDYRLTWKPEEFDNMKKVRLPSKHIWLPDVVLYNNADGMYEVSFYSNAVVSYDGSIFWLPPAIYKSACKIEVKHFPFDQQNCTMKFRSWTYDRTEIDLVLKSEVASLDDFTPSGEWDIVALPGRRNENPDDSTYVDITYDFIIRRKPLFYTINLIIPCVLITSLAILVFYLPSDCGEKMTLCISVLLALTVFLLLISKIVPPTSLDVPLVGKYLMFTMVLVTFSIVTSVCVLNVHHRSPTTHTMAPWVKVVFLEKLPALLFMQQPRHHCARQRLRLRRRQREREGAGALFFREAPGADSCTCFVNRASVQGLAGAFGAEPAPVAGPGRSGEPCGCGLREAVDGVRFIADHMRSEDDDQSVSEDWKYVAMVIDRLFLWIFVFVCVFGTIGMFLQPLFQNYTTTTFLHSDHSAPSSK
In short: as §1

[7] = tested on: Wistar rats consuming 20% ethanol; experiment: Intermittent access 20% ethanol two-bottle-choice drinking paradigm; format: in vivo
In short: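 Individually housed rats on a reversed 12-h light cycle had intermittent access to 20% (v/v) ethanol versus water in a two-bottle choice. Once baseline drinking was stable, test compound or saline was given s.c. 30 min before bottles were presented. Injections were 7 days apart in a Latin square, each rat serving as its own control. Intake (g/kg) and preference were measured at 30 min, 6 h and 24 h. Analysis was repeated-measures ANOVA with Newman–Keuls.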

rats consuming ethanol = settings: 1 and 2 mg/kg; ref Steensland et al., 2007; cited from earlier work
human α3β4 nAChRs [8] = target: T1, human α3β4 nAChRs; settings: ref Rollema et al., 2007; cited from earlier work
α4β2 nAChRs = settings: ref Glick et al., 2000; cited from earlier work
[9] = clinically tested as a smoking cessation aid, ref Pfizer, data on file
[10] = male, Sprague-Dawley, rat, brain (unbound), subcutaneous, 10 mg/kg

Sequence of α6/4β4 nAChRs (Q15825 26-239): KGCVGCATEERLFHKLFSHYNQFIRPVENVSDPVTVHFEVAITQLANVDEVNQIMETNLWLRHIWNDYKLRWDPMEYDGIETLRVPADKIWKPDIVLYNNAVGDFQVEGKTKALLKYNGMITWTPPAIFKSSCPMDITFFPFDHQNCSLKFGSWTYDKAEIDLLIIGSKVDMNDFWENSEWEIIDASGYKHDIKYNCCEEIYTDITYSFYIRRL
Sequence of α6/4β4 nAChRs (P43681 241-627): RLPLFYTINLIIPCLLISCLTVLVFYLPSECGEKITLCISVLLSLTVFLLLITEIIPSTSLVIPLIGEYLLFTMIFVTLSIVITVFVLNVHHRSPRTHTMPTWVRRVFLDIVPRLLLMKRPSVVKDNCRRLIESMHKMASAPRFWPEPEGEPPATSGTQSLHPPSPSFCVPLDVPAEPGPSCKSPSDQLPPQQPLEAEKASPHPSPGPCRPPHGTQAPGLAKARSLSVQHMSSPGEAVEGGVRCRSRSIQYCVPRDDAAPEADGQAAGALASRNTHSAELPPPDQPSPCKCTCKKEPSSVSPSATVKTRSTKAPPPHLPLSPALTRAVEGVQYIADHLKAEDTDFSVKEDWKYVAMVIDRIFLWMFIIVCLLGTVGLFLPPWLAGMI
Sequence of α6/4β4 nAChRs (P30926 22-498): as the sequence (P30926 22-498) above

Structure (SMILES): FC(F)(F)c1ccc2c(c1)[C@@H]1CNC[C@H]2C1 [CP-601932, (1S,5R)-2,3,4,5-tetrahydro-7-(trifluoromethyl)-1,5-methano-1H-3-benzazepine]
- side effects indicative of ganglion blocking effects (humans; clinical trial as potential smoking cessation aid): did not show side effects indicative of ganglion blocking effects
- abstinence rate (humans; [9]): moderate two-fold increase in abstinence rate that was not statistically significant
- tolerability / safety in humans (humans; [9]): safe in humans; also recorded: generally well tolerated
- fold higher affinity for α3β4 than for α6/4β4 nAChRs (α6/4β4 nAChRs): at least 10 fold
- active lever presses for 10% ethanol vs vehicle [1]: significantly decreased the number of presses on the active lever
- active metabolites [2]: not formed in vivo
- maximal unbound brain concentration Cb,u ([3]; 10 mg/kg s.c., at 30 minutes): 710 nM
- concentration at 5 h [3, 10]: 530 nM
- concentration at 24 h [3, 10]: 85 nM
- brain penetration ([4]; rats): extensive brain penetration
- absorption [4]: well absorbed
- half-life [4]: long half-life
- EC50 (human α3β4 nAChRs [5]; Activation EC50, α3β4, vs 100 μM ACh): 2920 ± 320 nM
- IC50 (human α3β4 nAChRs [5]; IC50 for inhibition of α3β4 nAChRs, range given in text for both compounds): 100 to 300 nM
- IC50 (human α3β4 nAChRs [5]; Inhibition IC50, α3β4, 2 min pre-application, 30 μM ACh challenge): 257 ± 41 nM
- rebound in active lever presses after end of chronic treatment ([6]; 10 mg/kg s.c. for 5 days, compared to baseline): no rebound increase in active lever presses
- active lever presses for 10% ethanol vs vehicle ([6]; 10 mg/kg s.c. once per day for 5 consecutive days, 30 minutes before session): decreased active lever presses
- EC50 (human α4β2 nAChRs): > 30 µM
- IC50 (human α4β2 nAChRs): 114 ± 29 nM
- Activation of α4β2 nAChRs (Ca2+ fluorescence) (human α4β2 nAChRs; α4β2): no measurable change in Ca2+-fluoresence
- ethanol consumption vs vehicle ([7]; 5 mg/kg s.c., at 30 minutes): significantly decreased high voluntary ethanol consumption
- ethanol consumption vs vehicle ([7]; 10 mg/kg s.c., 6 h and 24 h time points): decreased ethanol consumption
- ethanol consumption vs vehicle ([7]; 10 mg/kg s.c., at 30 minutes): significantly decreased high voluntary ethanol consumption
- preference for ethanol over water vs vehicle ([7]; highest dose (10 mg/kg s.c.), all time points): decreased the preference for ethanol over water

Structure (SMILES): c1cnc2cc3c(cc2n1)[C@@H]1CNC[C@H]3C1 [Varenicline]
- ethanol intake (rats consuming ethanol): significantly reduce ethanol intake
- active metabolites [2]: not formed in vivo
- Activation Efficacy (% vs ACh) (human α3β4 nAChRs [8]): 93.5 ± 1.4 (5) % vs ACh

Structure (SMILES): COCC[C@H]1CC2CN3CCc4c([nH]c5ccccc45)[C@](C(=O)OC)(C2)[C@H]13 [18-MC, 18-methoxycoronaridine]
- effect at α4β2 nAChRs (α4β2 nAChRs): no effect
